FGF22 binding = binders of human FGF22 protein, primary screen, FGF22 synaptogenesis inhibitor project, biophysical, thermal shift, single point; Fibroblast growth factor 22 (Homo sapiens), Q9HCT0; AID 651658, 2012; recombinant FGF22 thermal shift, SYPRO orange fluorescence; percent of sucrose octasulfate shift, DMSO zero; 340,000 compounds, 1.5% hits; activity (Tm shift, normalised), % at 9.99 µM;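 active = mean Tm shift, scaled 0 neutral to 100 positive control, at about 1.3% or above, every replicate too, limit read from the data; inconclusive = no clear call, values can overlap the other calls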
Target sequence (Q9HCT0 whole entry, looked up): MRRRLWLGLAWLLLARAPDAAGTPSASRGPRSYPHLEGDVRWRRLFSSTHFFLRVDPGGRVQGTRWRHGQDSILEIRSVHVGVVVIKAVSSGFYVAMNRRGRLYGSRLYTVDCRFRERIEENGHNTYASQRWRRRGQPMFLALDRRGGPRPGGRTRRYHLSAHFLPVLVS
F508del corr = F508del CFTR correction, initial screen, CFBE line, single point; activity (quench increase), % at 7.58 µM; AID 720511, 2013; 350,000 compounds, 0.36% hits; CFBE cells, YFP halide quenching; stimulated with forskolin plus potentiator P3; % fluorescence drop versus neutral controls;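 active = mean added fluorescence quench of at least 8% versus neutral control, with both replicates also reaching 8%; inconclusive = only one of the mean or replicate conditions met; inactive = mean below 8% and not both replicates reaching 8%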;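 also: cells transiently co-express mutant CFTR-F508del with the halide-sensitive YFP; corrector assay measuring rescue of mutant channel to the surface after 24 h compound exposure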
dFosB act-1 = activators of delta FosB homodimer, primary screen, biochemical, fluorescence polarization, TAMRA-CDK5 oligo, single point; Protein FosB (Mus musculus), P13346; purified delta FosB; percent of positive-control signal above neutral wells; activation, % at 25 µM; 340,000 compounds, 0.99% hits; AID 493131, 2011;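 active = mean activation above about 17%, with every replicate also reaching it, limit read from the data, passing the limit was not always enough; inconclusive = only one of the two conditions met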
Target sequence (P13346 whole entry, looked up): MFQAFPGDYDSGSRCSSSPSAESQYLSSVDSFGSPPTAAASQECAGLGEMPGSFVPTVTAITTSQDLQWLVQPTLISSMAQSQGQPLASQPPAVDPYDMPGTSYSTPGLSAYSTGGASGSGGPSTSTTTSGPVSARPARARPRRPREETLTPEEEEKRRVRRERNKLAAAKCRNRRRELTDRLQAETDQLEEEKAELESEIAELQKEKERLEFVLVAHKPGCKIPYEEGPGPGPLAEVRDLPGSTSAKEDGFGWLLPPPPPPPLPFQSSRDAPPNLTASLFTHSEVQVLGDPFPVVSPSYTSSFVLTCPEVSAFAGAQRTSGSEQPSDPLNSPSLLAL
S100A4 MyoIIA = inhibitors of S100A4-myosin IIA peptide binding, primary screen, biochemical, fluorescence polarization, TAMRA-MyoIIA peptide; inhibition, % at 10.7 µM; 360,000 compounds, 0.14% hits; Protein S100-A4 (Homo sapiens), P26447; AID 652163, 2013;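 active = mean inhibition of at least 70% across replicates, with every replicate also reaching that level; inconclusive = mean inhibition reaches 70% but some replicates fall short; inactive = mean inhibition below 70%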
Target sequence (P26447 whole entry, looked up): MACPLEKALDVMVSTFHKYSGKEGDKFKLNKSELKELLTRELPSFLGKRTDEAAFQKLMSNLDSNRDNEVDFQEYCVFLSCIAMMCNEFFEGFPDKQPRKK
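assay system = human S100A4 monomer with TAMRA-labelled myosin IIA peptide | also added = labelled myosin peptide probe, 5 nM | incubation = 5 min between mix addition and reading | control set = DMSO and TFP controls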
dFosB act-2 = activators of mouse delta FosB DNA binding, confirmation, biochemical, fluorescence polarization, TAMRA-CDK5 oligo, cherry-picked samples; shares compounds with dFosB act-1; purified delta FosB; normalised: neutral wells 0, positive control 100; activation, % at 24.9 µM; 2,400 tested, under 10 active; AID 588690, 2011;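 active = highest replicate activation at or above 34% and every replicate reaching that threshold; inconclusive = meets only one of the two criteria; inactive = meets neither criterion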;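 also: higher polarization means more probe DNA bound by delta FosB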
Numbers stand for hits. This is a sample that favours compounds with a hit; in the whole collection about 2.2% have one here.

Results for O=C(C[C@@H]1C=C[C@H](NS(=O)(=O)c2ccccc2)[C@H](CO)O1)N1CCN(c2ccccc2)CC1 ?
F508del corr: inactive; S100A4 MyoIIA: inactive

What do the screens show for `COC(=O)C[C@H]1CC[C@@H]2[C@H](COc3ccc(NC(=O)Nc4cc(C)cc(C)c4)cc3C(=O)N2C)O1`?
FGF22 binding: inactive; S100A4 MyoIIA: inactive

What do the screens show for `CN(CC(=O)Nc1ccc(Cl)c(C(F)(F)F)c1)C(=O)CCc1nc2ccccc2c(=O)[nH]1`?
FGF22 binding: inactive; F508del corr: inactive; dFosB act-1: 52.1; S100A4 MyoIIA: inactive; dFosB act-2: inactive

Results for COc1ccc(CCNCC(O)Cn2c3ccccc3c3ccccc32)cc1OC (configuration not stated) ?
FGF22 binding: inactive; F508del corr: inactive; dFosB act-1: 20.8; S100A4 MyoIIA: inactive; dFosB act-2: inactive

How did O=C(CSc1ncnc2[nH]ncc12)Nc1nc(-c2ccc(F)c(F)c2)cs1 do in these assays?
FGF22 binding: inactive; F508del corr: inactive; dFosB act-1: 33; S100A4 MyoIIA: inactive; dFosB act-2: inactive

What do the screens show for `O=C(NC1CCN(Cc2ccccc2)CC1)c1cccc(S(=O)(=O)Nc2ccc(SC(F)F)cc2)c1`?
FGF22 binding: inactive; F508del corr: inactive; dFosB act-1: 26; S100A4 MyoIIA: inactive; dFosB act-2: inactive

Results for Cn1nc(C(=O)Nc2ccc(Br)cc2)cc1C(=O)Nc1ccc(Br)cc1 ?
FGF22 binding: inactive; F508del corr: inactive; dFosB act-1: 40; S100A4 MyoIIA: inactive; dFosB act-2: inactive

Results for Cc1ccc(C(=O)Nc2nc(C)c(C(=O)Nc3ccc4c(c3)CCC4)s2)cc1 ?
FGF22 binding: inactive; F508del corr: inactive; dFosB act-1: 20.8; S100A4 MyoIIA: inactive; dFosB act-2: inactive

How did CCCCC(=O)Nc1nnc(S(=O)(=O)N(CC)c2ccccc2)s1 do in these assays?
FGF22 binding: inactive; F508del corr: inactive; dFosB act-1: 18.0; S100A4 MyoIIA: inactive; dFosB act-2: inactive

How did NC(N)=NC(=O)c1nc(Cl)c(N2CCCCCC2)nc1N do in these assays?
FGF22 binding: inactive; F508del corr: inactive; dFosB act-1: 26; S100A4 MyoIIA: inactive; dFosB act-2: inactive

How did NNc1nc(Nc2ccccc2)nc(Nc2ccccc2)n1 do in these assays?
FGF22 binding: inactive; F508del corr: inactive; dFosB act-1: 46; S100A4 MyoIIA: inactive; dFosB act-2: inactive

Results for COc1ccc(S(=O)(=O)Nc2cc(C(C)C)c(O)cc2C)cc1 ?
dFosB act-1: inactive

How did O=C(NCC[C@@H]1CC[C@@H](NS(=O)(=O)Cc2ccccc2)[C@H](CO)O1)C1CCCC1 do in these assays?
FGF22 binding: inactive; F508del corr: inactive; S100A4 MyoIIA: inactive

How did O=C(CSCc1ccc(Cl)cc1)N/N=C/c1ccccc1 do in these assays?
dFosB act-1: inactive

What do the screens show for `CCN(CC)S(=O)(=O)c1ccc(NC(=O)Cn2c(=O)oc3ccccc32)cc1`?
dFosB act-1: inactive

What do the screens show for `CSc1ccc(/C=C/C(=O)OCC(=O)c2ccc[nH]2)cc1`?
FGF22 binding: inactive; F508del corr: inactive; dFosB act-1: 22; S100A4 MyoIIA: inactive; dFosB act-2: inactive

What do the screens show for `COc1ccc(C2CC(c3ccccc3)=NN2C(=O)COC(=O)c2cc(S(=O)(=O)N3CCOCC3)ccc2Cl)cc1` (configuration not stated)?
F508del corr: inactive; dFosB act-1: 30; S100A4 MyoIIA: inactive; dFosB act-2: inactive

How did C[C@@H]1CN([C@H](C)CO)C(=O)c2cc(NC(=O)Cc3ccccc3)ccc2O[C@@H](C)CCCCO[C@H]1CN(C)C do in these assays?
F508del corr: inactive

Results for O=C(CSc1nc(C2CC2)nc2c1cnn2-c1ccccc1)Nc1c[nH]c(=O)[nH]c1=O ?
FGF22 binding: inactive; F508del corr: inactive; dFosB act-1: 127; S100A4 MyoIIA: inactive; dFosB act-2: inactive

What do the screens show for `CC(C)NC(=O)N1[C@H](CO)[C@H]2c3ccccc3N(C(=O)Nc3ccc(F)cc3)C[C@H]21`?
FGF22 binding: inactive; F508del corr: inactive; S100A4 MyoIIA: inactive

How did CC(=O)Nc1ccc(NC(=O)c2ccc(NC(=O)c3ccccc3)cc2)cc1 do in these assays?
FGF22 binding: inactive; F508del corr: inactive; dFosB act-1: 27; S100A4 MyoIIA: inactive; dFosB act-2: inactive

What do the screens show for `CC1Nc2ncnc(N3CCc4ccccc4C3)c2N(Cc2ccc(Br)cc2)C1=O` (configuration not stated)?
FGF22 binding: inactive; F508del corr: inactive; dFosB act-1: 51; S100A4 MyoIIA: inactive; dFosB act-2: inactive

What do the screens show for `CN1/C(=C\C(=O)CSc2nnc(NCc3ccccc3)s2)C(C)(C)c2ccccc21`?
dFosB act-1: 22.6; dFosB act-2: inactive

Results for CCOc1ccc(NC(=O)CC2C(=O)N(c3ccc(OC)c(Cl)c3)C(=S)N2C2CC2)cc1 (configuration not stated) ?
FGF22 binding: inactive; F508del corr: inactive; dFosB act-1: 28.4; S100A4 MyoIIA: inactive; dFosB act-2: inactive

What do the screens show for `Cc1ccccc1-c1nsc(SCC(=O)Nc2ccc3c(c2)OCO3)n1`?
dFosB act-1: inactive

What do the screens show for `CCOc1ccc(NC(=O)CC2C(=O)N(c3cccc(OC)c3)C(=O)N2C(C)C)cc1` (configuration not stated)?
FGF22 binding: inactive; F508del corr: inactive; dFosB act-1: inactive; S100A4 MyoIIA: inactive

Results for Cc1ccc(NC(=O)c2ccc3nc(N4CCOCC4)sc3c2)c(Cl)c1 ?
FGF22 binding: inactive; F508del corr: inactive; dFosB act-1: 141.2; S100A4 MyoIIA: inactive; dFosB act-2: inactive

How did Cc1ccc2nc(-c3ccc(NC(=O)CSCC(=O)O)cc3)sc2c1 do in these assays?
FGF22 binding: inactive; F508del corr: inactive; dFosB act-1: inactive; S100A4 MyoIIA: inactive

What do the screens show for `Cc1ccc(CNC(=O)CC(C)S(=O)(=O)c2cc3c(cc2C)NC(=O)CO3)cc1` (configuration not stated)?
FGF22 binding: inactive; F508del corr: inactive; dFosB act-1: 23.5; S100A4 MyoIIA: inactive; dFosB act-2: inactive

How did COc1ccc(NC(=O)Cn2nnc(C(=O)Nc3ccc(F)c(Cl)c3)c2N)cc1 do in these assays?
FGF22 binding: inactive; F508del corr: inactive; dFosB act-1: 32; S100A4 MyoIIA: inactive; dFosB act-2: inactive

What do the screens show for `CCOc1ccc(S(=O)(=O)N(C)c2ccc(OCC(=O)N3c4ccc(C)cc4C4CN(C)CCC43)cc2)cc1` (configuration not stated)?
FGF22 binding: inactive; F508del corr: inactive; dFosB act-1: 34; S100A4 MyoIIA: inactive; dFosB act-2: inactive

What do the screens show for `Cc1ccc(C)c(-n2nnnc2SCC(=O)c2ccc3c(c2)NC(=O)CO3)c1`?
dFosB act-1: 68; dFosB act-2: inactive
